Assay results from different studies.
Target: Carbonic anhydrase 2 (CA2, Homo sapiens, UniProt P00918)
Effect on: enzyme activity
Mode: inhibitor

SMILES	method	Ki
N#CSCc1cc(=O)oc2cc(O)ccc12	stopped-flow	> 100000 nM
Nc1ccc(S(=O)(=O)c2ccc(N)cc2)cc1	absorbance	9480 nM
COc1ccc(NC(=S)N/N=C/c2ccc(N3CCC(O)CC3)cc2)cc1		603 nM
O=c1[nH]c(=O)n([C@H]2C[C@H](O)[C@@H](CO)O2)cc1/C=C/Br	absorbance	7440 nM
NS(=O)(=O)c1nnc(NC(=O)CN2CC3CCC2CC3)s1	stopped-flow	43.7 nM
OC1CCN(c2ccc(/C=N/NC(=S)NC3CCCCC3)cc2)CC1		482 nM
NS(=O)(=O)c1nnc(NC(=O)C(F)CC2CCCCC2)s1 (centres unmarked)	stopped-flow	4.9 nM
OC1CCN(c2ccc(/C=N/NC(=S)NCc3ccccc3)cc2)CC1		561 nM
CC1CCCC(C(=O)Nc2nnc(S(N)(=O)=O)s2)C1 (centres unmarked)	stopped-flow	31.5 nM
N#CSCCCCOc1ccc2c(-c3ccccc3)cc(=O)oc2c1	stopped-flow	> 100000 nM
OC1CCN(c2ccc(/C=N/NC(=S)Nc3ccc(Br)cc3)cc2)CC1		334 nM
NS(=O)(=O)c1nnc(NC(=O)C2CCC3(CCC3)CC2)s1	stopped-flow	21.7 nM
CC(C)[C@H](N)C(=O)OCCOCn1cnc2c(=O)[nH]c(N)nc21	absorbance	5740 nM
OC1CCN(c2ccc(/C=N/NC(=S)NCc3ccc(Cl)cc3)cc2)CC1		378 nM
CCOC(=O)N1CCC(=C2c3ccc(Cl)cc3CCc3cccnc32)CC1	absorbance	8270 nM
NS(=O)(=O)c1nnc(NC(=O)C2CC23CCCOC3)s1 (centres unmarked)	stopped-flow	50.8 nM
O=C(O)COCCN1CCN(C(c2ccccc2)c2ccc(Cl)cc2)CC1 (centres unmarked)	absorbance	9590 nM
Cc1cccc(C)c1NC(=S)N/N=C/c1ccc(N2CCC(O)CC2)cc1		436 nM
Cn1cnc([N+](=O)[O-])c1Sc1ncnc2nc[nH]c12	absorbance	13000 nM
NS(=O)(=O)c1nnc(NC(=O)C2CCC3(CCCCC3)CC2)s1	stopped-flow	32.6 nM
